FID counter = counter-screen for HCV NS3 helicase inhibitors: DNA intercalator displacement; DNA fluorescent intercalator displacement, fluorescence; 290,000 compounds, 0.17% hits; inhibition, % at 7.9 µM; in the data active = inhibition above about 37%;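 also: 0% = vehicle and 100% = reference compound; higher means more ethidium bromide displaced from hairpin DNA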
MEKK2wt PB1 HTS = raises or lowers MEK5 binding to wildtype human MEKK2 PB1 domain. binding response (% of control), % at 10 µM. Q9Y2U5. bead flow cytometry, Alexa488-MEK5 binding to MEKK2 WT; actives lie on both sides. AID 1531. 290,000 compounds, 1.1% hits; in the data active = binding response below about 67% or above about 130%
MEKK3 PB1 HTS = raises or lowers MEK5 binding to the human MEKK3 PB1 domain; Q99759; bead-based flow cytometry, Alexa488-MEK5 binding to MEKK3; actives lie on both sides; 0 = blocked by unlabeled MEK5, 100 = vehicle; binding response (% of control), % at 10 µM; 290,000 compounds, 1.4% hits;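 active = binding response more than 3 SD above or below the average of its plate-row segment, actives on both sides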;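 also: Alexa488 bead fluorescence after subtracting the streptavidin-only scavenger bead signal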
Target sequence (Q99759 whole entry, looked up, the tested form may be a part): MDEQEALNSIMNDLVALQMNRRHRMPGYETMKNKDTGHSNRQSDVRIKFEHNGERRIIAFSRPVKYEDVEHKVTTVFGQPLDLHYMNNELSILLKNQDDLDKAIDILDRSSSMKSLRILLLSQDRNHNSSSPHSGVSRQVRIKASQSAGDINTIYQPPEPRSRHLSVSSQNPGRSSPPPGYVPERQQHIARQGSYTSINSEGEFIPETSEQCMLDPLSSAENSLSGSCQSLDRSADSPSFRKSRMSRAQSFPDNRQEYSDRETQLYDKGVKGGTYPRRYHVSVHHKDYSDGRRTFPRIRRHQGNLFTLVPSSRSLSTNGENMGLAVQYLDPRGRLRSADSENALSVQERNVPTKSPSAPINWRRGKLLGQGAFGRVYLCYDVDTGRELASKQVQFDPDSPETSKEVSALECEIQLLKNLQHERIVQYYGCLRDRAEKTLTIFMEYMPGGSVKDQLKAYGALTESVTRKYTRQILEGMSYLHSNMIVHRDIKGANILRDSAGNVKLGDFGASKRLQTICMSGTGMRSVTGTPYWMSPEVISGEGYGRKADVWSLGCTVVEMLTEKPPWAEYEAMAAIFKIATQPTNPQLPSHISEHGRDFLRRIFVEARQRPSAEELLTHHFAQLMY
HCV NS3 hel inh = blocks Hepatitis C virus NS3 helicase unwinding; NS3 helicase DNA unwinding, Cy5 molecular beacon fluorescence; inhibition, % at 10.9 µM; 290,000 compounds, 0.56% hits; AID 1800;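 active = inhibition above the mean of all tested compounds plus 3 SD, set per campaign, cut at about 35% in these data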;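 also: 0% = DMSO wells and 100% = thioflavine S control wells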
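test system = hepatitis C virus NS3 helicase domain fragment enzyme | reagent = annealed dual-labelled DNA beacon duplex, ATP-started | times = 1 h at 25 °C | detection = Cy5 fluorescence, 0 and 60 min reads | read-out basis = percent inhibition from t60/t0 fluorescence ratio | control set = DMSO and thioflavine S | replication = one well per compound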
T cruzi repl = T. cruzi replication inhibition. T. cruzi beta-gal in NIH3T3, luminescence, 90 h. inhibition, % (no concentration beside the values). 300,000 compounds, 1.4% hits. AID 1885;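 active = mean inhibition across valid replicates above about 55%, limit read from the data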;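 also: signal also drops with host cell toxicity which is not excluded here; 0% = plate median of DMSO wells and 100% = zero luminescence signal; higher percent means less beta-gal luminescence so fewer parasites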
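System: NIH/3T3 fibroblasts plus reporter T. cruzi. Medium: DMEM plus 2% FBS. Probe or stimulus: 5000 reporter trypomastigotes per well. Compound: single 50 nL compound addition per well in DMSO. Incubation: co-culture of at least 90 h after 3 h attachment. Detection: GalScreen β-gal luminescence, detergent lysis, 60 min. Evaluation: parasite load inhibition, %.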
MEKK2mut PB1 HTS = signal of MEK5 binding to mutant human MEKK2 PB1 domain; bead flow cytometry, Alexa488-MEK5 binding to MEKK2 mutant; percent response, % at 10 µM; 290,000 compounds, 0.35% hits; AID 1530; in the data active = percent response above about 24%, passing the limit was not always enough
* = called active by the depositor; . = no result given. In the library only some 4.1% were active in any assay of this set; here they are far more common.

SMILES	FID counter	MEKK2wt PB1 HTS	MEKK3 PB1 HTS	HCV NS3 hel inh	T cruzi repl	MEKK2mut PB1 HTS
COc1ccccc1N1CCN(CCN2C(=O)C3CCCCN3C2=O)CC1 (configuration not stated)	0.2	101.0	98.0	-0.2	-0.3	0.0
CN(C)CCCn1c2c(c(SCC(=O)Nc3cccc4ccccc34)nc1=O)CCC2	.	.	.	.	57.1*	.
CC(=O)N1CCN(c2cc(N3CCCC3)c(F)cc2[N+](=O)[O-])CC1	-13.0	105.0	106.0	4.2	6.6	1.0
Nc1c(-c2ccccc2)c(CSc2nc3ccccc3[nH]2)nn1-c1cccc(Cl)c1	-15.3	99.0	90.0	13.6	65.9*	-1.0
Cc1cccc(OCCn2c(NC(=O)c3ccco3)nc3ccccc32)c1	-5.2	83.0	84.0	5.6	59.7*	-7.0
CS(=O)(=O)N(CC(=O)NCc1ccncc1)C1CCCCC1	4.2	95.0	93.0	2.5	-5.3	-5.0
O=S(=O)(c1ccc(N2CCC(c3ccc(Cl)cc3)=N2)cc1)N(CCO)CCO	-22.2	101.0	99.0	-16.2	8.0	-1.0
COc1ccc(C)cc1N(CC(=O)Nc1ccc(S(=O)(=O)N2CCCC2)cc1)S(C)(=O)=O	-48.2	101.0	98.0	-9.2	5.6	1.0
CC(=O)c1cccc(CN2CCCC(CCC(=O)NCc3ccccc3F)C2)c1 (configuration not stated)	1.8	111.0	105.0	0.6	61.4*	9.0
COc1cccc(OC)c1OCCN1CCN(C(c2ccccc2)c2ccccc2)CC1	11.0	113.0	106.0	-75.8	13.7	13.0
CCc1cc(=O)n2c([nH]c3ccccc32)c1C#N	2.5	0.0*	101.0	0.4	-10.7	3.0
C/C(=N/NC(=O)c1ccc(O)cc1)c1cccc([N+](=O)[O-])c1	-1.9	108.0	103.0	12.6	9.1	4.0
O=[N+]([O-])c1cccc(COc2ncnc3cc([N+](=O)[O-])ccc23)c1	5.0	104.0	102.0	-6.0	63.7*	4.0
Cc1ncc(CN2CCCC(CCC(=O)NCc3ccc(F)c(F)c3)C2)s1 (configuration not stated)	6.7	87.0	94.0	-7.4	61.3*	-13.0
CCOC(=O)C1=C(C)NC2=C(C(=O)CCC2)C1c1coc2ccccc2c1=O (configuration not stated)	-17.1	91.0	91.0	4.6	-9.8	-4.0
CCOC(=O)c1oc2ccc(CNCCO)c(Cl)c2c1C	5.6	121.0	117.0	-1.4	10.3	21.0
CCC1(C)OC(=O)NN(c2ccc(C)cc2)C1(C)O (configuration not stated)	-3.3	103.0	102.0	4.7	-11.9	1.0
Cc1ccc(-c2csc(NC(=O)c3ccc(F)cc3)c2C(=O)O)cc1	-12.5	104.0	103.0	8.2	-5.6	2.0
Cc1cc(C)c(/C=N/NC(=O)c2nnn(-c3nonc3N)c2CN2CCC(C)CC2)c(C)c1	-23.3	96.0	107.0	-42.2	36.0	-3.0
Cc1cc2cc(CN(Cc3cccs3)C(=S)NCc3ccco3)c(=O)[nH]c2cc1C	-29.6	96.0	94.0	26.2	19.1	-2.0
O=C(CCn1cnnn1)N1CCCC(Nc2ccc(F)c(F)c2)C1 (configuration not stated)	-10.8	96.0	95.0	17.3	13.9	4.0
COc1ccc(S(=O)(=O)N(C(=O)c2ccco2)c2cc3sc(=O)oc3c3ccccc23)cc1	-4.8	90.0	91.0	20.0	-10.0	-3.0
COc1ccc(OCCOCCN2CCc3ccccc3C2)cc1	11.7	92.0	89.0	1.0	58.0*	-7.0
CC1(C)Cc2c(sc3ncnc(NNC(=S)NCc4ccccc4)c23)CO1	-19.5	108.0	132.0*	-9.1	-51.6	0.0
OCCC1CN(Cc2cc3c(cc2Cl)OCO3)CCN1Cc1ccccc1 (configuration not stated)	4.5	103.0	103.0	-16.9	58.6*	9.0
SMILES	FID counter	MEKK2wt PB1 HTS	MEKK3 PB1 HTS	HCV NS3 hel inh	T cruzi repl	MEKK2mut PB1 HTS
COc1cc(NC(=O)CCN2CCN(C/C=C/c3ccccc3)CC2)cc(OC)c1	11.7	115.0	103.0	-36.3	57.6*	13.0
O=S(=O)(c1ccc(Cl)c(F)c1)N1CCC(c2nc(-c3ccncc3)no2)CC1	-2.6	97.0	97.0	-0.7	53.9	3.0
CCCCc1ccc(N/C(N)=N/c2nc(C)cc(C)n2)cc1	15.9	103.0	95.0	-57.7	74.8*	-2.0
O=C(NC1CCCCC1)C(c1ccncc1)N(Cc1ccccc1)C(=O)c1ccc(-c2ccccc2)[nH]1 (configuration not stated)	-23.5	.	.	-35.6	70.3*	.
O=C(C1=C[C@H](c2ccc(Br)cc2)C[C@H](OCCCCO)O1)N1CCN(Cc2ccc3c(c2)OCO3)CC1	-21.6	93.0	90.0	-23.1	65.1*	4.0
COc1ccc(CCNC(=O)[C@H](C)N2C(=O)N3CCc4c([nH]c5ccccc45)[C@@]3(C)C2=O)cc1	-38.5	101.0	97.0	-37.6	61.6*	-2.0
CS(=O)(=O)Nc1cccc(C2=NN(S(C)(=O)=O)C(c3ccccc3)C2)c1 (configuration not stated)	-11.1	23.0*	104.0	-27.0	15.6	37.0
Cc1cccc(N=C2NC(=O)/C(=C/c3cccn3C)S2)c1C	-30.9	103.0	101.0	18.1	5.3	5.0
COc1ccc(Nc2nnc(-c3ccc(O)cc3)c3ccccc23)cc1	-7.4	98.0	103.0	2.6	57.1*	-1.0
CC(C)CCSc1nc(N2CCOCC2)c2c(c1C#N)CC(C)(C)OC2	-0.7	107.0	103.0	-1.7	67.5*	2.0
CNC(=O)CSc1nnc(-c2ccco2)n1-c1cccc(C)c1C	-9.7	98.0	100.0	14.2	0.5	0.0
CCCc1cc(C(=O)Nc2ccc(CC)cc2)no1	-9.3	97.0	97.0	0.3	-2.8	-6.0
COc1cccc(/C=C2/Sc3ccc(C(=O)NCCN4CCCC4)cc3NC2=O)c1	29.7	188.0*	109.0	-36.6	20.4	30.0*
O=C(CCSc1ccc(Cl)cc1)N1CCN(c2ccc(O)cc2)CC1	-22.2	94.0	89.0	2.2	63.2*	-15.0
Cc1cc2cc(CN(Cc3nnnn3C3CCCCC3)CC3CCCO3)c(=O)[nH]c2cc1C (configuration not stated)	-0.7	107.0	107.0	9.9	17.3	7.0
Cc1cc(C)c2c(N)c(C(=O)c3ccccc3)sc2n1	-2.9	86.0	93.0	-6.2	66.3*	-8.0
CCc1nccn1CCC(=O)NC1CC(C)(C)Cc2c1cnn2-c1cccc(F)c1 (configuration not stated)	8.7	106.0	104.0	-4.0	-4.4	12.0
Cc1ccc(-n2c(SCC(=O)N/N=C/c3c(C)nn(-c4ccccc4)c3C)nc3ccccc3c2=O)cc1	-3.5	102.0	101.0	0.3	36.2	12.0
Cc1cc(C)nc(NS(=O)(=O)c2ccccc2)n1	-2.5	100.0	104.0	-3.7	11.7	1.0
CCN1C(=O)[C@H]2[C@@H](c3ccc(-c4ccc(OC)cc4)cc3)N3CCCC[C@@]3(C(=O)OC)[C@H]2C1=O	.	.	.	.	-4.1	.
Cn1c(/C=C/c2ccc([N+](=O)[O-])o2)nc2ccccc2c1=O	-4.3	104.0	103.0	19.6	66.9*	6.0
Cc1ccccc1C(=O)OC1CCN(C)CC1	-3.6	103.0	102.0	2.9	59.2*	3.0
